UCH37 DUB inh = human UCH37 deubiquitinating enzyme inhibition | actives 0.33% (n = 330,000) | purified proteasome/UCH37, Ub-AMC cleavage fluorescence | AID 588478 | Q9Y5K5 | inhibition, % (concentration not given with the values);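 active means mean inhibition over replicate wells above about 20%, limit read from the data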;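 further: 0% = compound-free wells with enzyme and 100% = wells lacking proteasome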
Target sequence (Q9Y5K5 whole entry, looked up): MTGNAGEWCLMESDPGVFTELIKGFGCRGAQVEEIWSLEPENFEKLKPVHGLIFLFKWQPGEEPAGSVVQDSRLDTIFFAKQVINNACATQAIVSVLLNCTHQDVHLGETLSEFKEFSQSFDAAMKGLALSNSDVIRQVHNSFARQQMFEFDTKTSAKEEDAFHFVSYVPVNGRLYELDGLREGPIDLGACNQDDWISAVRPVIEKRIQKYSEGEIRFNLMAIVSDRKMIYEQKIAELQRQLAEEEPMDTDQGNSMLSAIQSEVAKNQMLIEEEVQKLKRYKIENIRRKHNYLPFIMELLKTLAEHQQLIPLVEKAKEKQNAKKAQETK
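System: Proteasome-associated human UCH37 deubiquitinase; Input: 0.15 nM proteasome in added enzyme buffer; Also added: Ub-AMC substrate from 1 µM stock; Incubation: 30 min compound-proteasome preincubation then 25 min substrate reaction, room temperature; Detection: fluorescence, ex 355 nm, em 460 nm; Read-out: % inhibition of Ub-AMC cleavage fluorescence; Benchmarks: no-proteasome and no-compound wells.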
cardiac RTF act = cardiac RTF calcium sensitization; P19429+P45379; IANBD-labeled TnC RTF fluorescence at EC20 calcium; 0% EC20 calcium, 100% full calcium; activation, % at 7.2 µM; actives 0.24% (n = 340,000); AID 493008;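 active means activation above the mean over all tested compounds plus 3 SD, cut at about 30% in these data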;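 further: rise in fluorescence read as greater calcium sensitivity of cardiac thin filaments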
ARNT-TACC3 inh = ARNT/TACC3 interaction disruption; Q9Y6A5; AlphaScreen His-ARNT PAS-B/GST-TACC3 binding, luminescence; TACC3 fragment carries E629A point mutation; inhibition, % at 9.99 µM; actives 0.66% (n = 390,000); AID 623870;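 active means mean inhibition of replicates at least 50% and at least half of replicates each reaching 50%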;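 further: 0% = complete ARNT plus TACC3 wells and 100% = ARNT alone without TACC3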
Efflux pump mplx = antifungal efflux pump inhibition, Nile Red retention. S. cerevisiae Candida pump triplex. AID 485275. actives 0.44% (n = 330,000). inhibition, % at 10 µM;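 active means plate passing quality check with inhibition over a set limit, or well fluorescence over plate mean plus 4 SD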;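 further: Nile Red retained in pooled yeast measured as flow cytometry median fluorescence; 0% = buffer negative control and 100% = Enniatin B positive control; higher means more Nile Red kept so more efflux inhibition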
Cardiac RTF inh = cardiac RTF calcium desensitization. actives 0.12% (n = 340,000). inhibition, % at 7.15 µM. P19429+P45379. AID 493244. IANBD-labeled cardiac RTF, Ca2+ fluorescence;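 active means inhibition above the mean inhibition of all tested compounds plus 3 SD, cut at about 17% in these data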;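 further: assay run at fixed EC70 calcium of 1.6 mM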
SUMO Mot1 rescue = SUMOylation pathway inhibition by Mot1-301 growth rescue; S. cerevisiae Mot1-301 growth rescue, ATP luminescence, 38.5C; percent above DMSO median, 100 means doubled; growth rescue, % at 18.8 µM; actives 1% (n = 320,000); AID 2716;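 active means every valid replicate shows activation above 250% relative to neutral control wells; inactive means the rest, any valid replicate at or below 250%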;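 further: OY570 slx delta 5 strain wells were the positive control but not used for scaling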
Yeast cmpd fluor = flagged as fluorescent in efflux inhibitor counter-screen; shares compounds with Efflux pump mplx; S. cerevisiae AD/pABC3, compound fluorescence, flow cytometry; fluorescence ratio to DMSO, % at 10 µM; actives 4% (n = 1,700);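 active means fluorescence ratio to DMSO above its plate's cutoff, the plate mean ratio plus 5 SD, cut at about 210% in these data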;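 further: unstained yeast with no Nile Red so the signal is compound autofluorescence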
CaMdr1 efflux inh = Candida Mdr1 efflux pump inhibition. shares compounds with Efflux pump mplx. inhibition, % at 10 µM. actives 1% (n = 1,700). S. cerevisiae AD/CaMDR1, Nile Red efflux, flow cytometry. AID 588518; in the data active means inhibition above about 26%;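 further: 0% = DMSO vehicle and 100% = reference inhibitor; higher means more Nile Red retained so more efflux inhibition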
Cdr2 pump inh = Candida Cdr2 efflux pump inhibition | shares compounds with Efflux pump mplx | AID 588520 | Nile Red retention ratio vs DMSO, % at 10 µM | actives 4% (n = 1,700) | S. cerevisiae AD/CaCDR2, Nile Red retention, flow cytometry; in the data active means Nile Red retention ratio vs DMSO above about 190%;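 further: higher ratio means more blocking of Cdr2 efflux of the dye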
CaCdr1 efflux inh = inhibitors of Candida albicans Cdr1 efflux pump; S. cerevisiae AD/CaCDR1, Nile Red efflux, flow cytometry; shares compounds with Efflux pump mplx; inhibition, % at 10 µM; AID 588522; actives 1% (n = 1,700);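 active means inhibition above the screen-wide mean plus twice its standard deviation, cut at about 32% in these data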
RTF Ca inh conf = confirmation of inhibitors of cardiac thin filament calcium sensitivity; shares compounds with Cardiac RTF inh; reconstituted cardiac thin filaments, calcium sensitivity fluorescence; inhibition, % at 7.15 µM; actives 8% (n = 360); AID 504635; in the data active means inhibition above about 18%
UCH37 reconfirm = confirmation of human UCH37 deubiquitinating enzyme inhibitors; shares compounds with UCH37 DUB inh; Proteasome-bound UCH37, Ub-AMC cleavage fluorescence; inhibition, % at 20 µM; actives 27% (n = 480);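 active means average inhibition over replicates above about 50%, so the earlier screening hit is confirmed, limit read from the data; inactive means the rest, counted as false positives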;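 further: based on cleavage rate fitted by regression over a 30 min kinetic read; 0% = proteasome plus Ub-AMC and 100% = Ub-AMC without proteasome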
ARNT Alpha ctr = interferes with AlphaScreen signal, flagging false ARNT-TACC3 hits; shares compounds with ARNT-TACC3 inh; His-ARNT PASB-GST AlphaScreen artifact counter-screen, luminescence; AC50, µM (series often up to 68 µM), without a hit: at the top dose activity change, negative = signal decrease; actives 50% (n = 1,200); AID 651705;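 active means every separate test run was called active for a drop in luminescence, with AC50 within twice the top valid dose, actives reach about 71 µM in these data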
Numbers without * were called inactive; i = inactive; nt = no result given; + = active, no number; ! = not confirmed by another sample; [ ] = dose if it differs, or a comment. This is a sample that favours compounds with a hit; in the whole collection about 2.1% have one here.

SMILES	UCH37 DUB inh	cardiac RTF act	ARNT-TACC3 inh	Efflux pump mplx	Cardiac RTF inh	SUMO Mot1 rescue	Yeast cmpd fluor	CaMdr1 efflux inh	Cdr2 pump inh	CaCdr1 efflux inh	RTF Ca inh conf	others
CC(=NNC(=O)c1cc(-c2ccc(C)s2)nc2ccccc12)c1cccnc1	-480	nt	nt	nt	nt	nt	nt	nt	nt	nt	nt
CN1C(=O)N(CC(=O)Nc2sccc2C(N)=O)C(=O)C12CCCCC2	5	0	-4	0	17*	0	nt	nt	nt	nt	-4
COc1ccc(-n2ncc3c2CC(C)(C)CC3NC(=O)c2cn[nH]c2)cc1 (centres undefined)	nt	4	nt	0	-6	14	97	0	82	0	nt
Cc1cc(NC(=O)C(C)SCC(=O)N(C)CC(=O)Nc2ccc(Br)cc2C)no1 (centres undefined)	1	-5	-3	0	-1	-4	nt	nt	nt	nt	nt
CC(=NNC(=O)c1ccc(Cn2cccn2)o1)c1cccc(NC(=O)c2ccncc2)c1	1	nt	nt	nt	nt	nt	nt	nt	nt	nt	nt
CCOc1cc(C=Nn2cnnc2)ccc1O	1	nt	nt	nt	nt	nt	nt	nt	nt	nt	nt
CCc1ccc(OCC(=O)NNC(=O)c2nn(CC)c(=O)c3ccccc23)cc1	0	-3	1	0	18*	nt	nt	nt	nt	nt	-8
CCOC(=O)c1c(-c2ccc(-c3ccccc3)cc2)csc1NC(=O)CNCCN(C)C	25*	-9	32	2.6*	3	-11	116	0	108	0	nt	UCH37 reconfirm=84*
COc1ccc(C(=O)Cc2nnc(C)s2)c(OC)c1	7	-4	77*	8.0*	-9	-9	99	0	103	0	nt	ARNT Alpha ctr=-5%
Cn1cc(/C=C/c2cc[n+](C)cc2)c2cc(F)ccc21	28*	317*	-7	9.5*	-383	111	743*	3	93	4	nt	UCH37 reconfirm=34
Cc1ccc(-n2c(SCC(=O)Nc3ccc4c(c3)OCCO4)nnc2-c2ccco2)cc1	1	1	-2	0	17*	-8	nt	nt	nt	nt	-2
O=C(C1CCCCN1S(=O)(=O)c1ccccc1[N+](=O)[O-])N1CCOCC1 (centres undefined)	-1	5	nt	0	18*	7	nt	nt	nt	nt	-1
CC(=NNC(=O)C1(C)CC1(Br)Br)c1cccc(NC(=O)c2ccc(C)o2)c1 (centres undefined)	4	nt	nt	nt	nt	nt	nt	nt	nt	nt	nt
CCCCCCCCCCCCCCCCn1cc[n+](C)c1	76*	-10	2	2.7*!	24*	115	100	0	110	0	-3
O=C(NCc1ccccc1)c1cc(-c2ccccc2)on1	nt	nt	nt	nt	nt	nt	nt	nt	nt	nt	nt	ARNT Alpha ctr=-2%[38 µM]
CCCSc1nnc(N)s1	-1	2	-5	18*	-12	0	118	1	155	1	nt
NC1=NC[C@@H](Cc2ccc(O)cc2)N1CCc1cccc2ccccc12	1	5	1	0	1	-7	94	0	91	0	nt
CC(C)C(NC(=O)c1ccc2c(c1)OCO2)C(=O)NN=Cc1ccco1 (centres undefined)	0	nt	nt	nt	nt	nt	nt	nt	nt	nt	nt
COc1cccc(NC(=O)CSc2nnc(Cc3cccs3)n2-c2ccc(C)cc2)c1	0	-5	4	0	-26	-3	96	0	114	0	nt
CCCCC(CC)CN=C(N)NC(N)=NCCCCCCN=C(N)NC(N)=NCC(CC)CCCC (centres undefined)	9	0	-2	2.2*	23*	-55	93	0	131	0	3
Cc1cccc(C(=O)NN=Cc2ccc3c(c2)OCO3)n1	5	nt	nt	nt	nt	nt	nt	nt	nt	nt	nt
CCOc1ccc2nc3cc(N=Nc4ccc(N)nc4N)ccc3c(N)c2c1	nt	-12	16	nt	25*	nt	nt	nt	nt	nt	41*
CC1=CC(C)(C)C(C(=O)O)C(C(=O)O)C1 (centres undefined)	4	10	3	0	18*	56	nt	nt	nt	nt	-6
CCN1/C(=C/c2ccc3cc(C)ccc3[n+]2CC)Sc2ccccc21	36*	47*	14	3.0*	-52	481	nt	5	143	2	nt	UCH37 reconfirm=44
O=C(O)CCCN1C(=O)/C(=C\c2ccc(-c3nc4ccccc4s3)o2)SC1=S	39*	-16	-1	1.1*	7	-5	106	0	180	0	nt	UCH37 reconfirm=44
SMILES	UCH37 DUB inh	cardiac RTF act	ARNT-TACC3 inh	Efflux pump mplx	Cardiac RTF inh	SUMO Mot1 rescue	Yeast cmpd fluor	CaMdr1 efflux inh	Cdr2 pump inh	CaCdr1 efflux inh	RTF Ca inh conf	others
O=S(=O)(Nc1cc(Sc2ncn[nH]2)c(O)c2ccccc12)c1ccccc1	38*	nt	nt	nt	nt	nt	100	0	96	0	nt	UCH37 reconfirm=70*
Cc1ccc(OCc2nc(-c3ccccn3)n[nH]2)cc1	1	-1	nt	0	5	-2	nt	nt	nt	nt	nt
C=CCN1C(=O)c2ccc(C(=O)OCC(=O)N3CCN(c4ccccc4)CC3)cc2C1=O	-3	4	0	0	21*	44	nt	nt	nt	nt	-3
COc1cc(/C=C(\C#N)C(=O)Nc2cccc3ncccc23)cc(OC)c1OC	-1	-6	-2	3.4*	-22	-7	98	0	118	0	nt
Cc1csc(=NN=Cc2ccccc2)n1Cc1ccco1	4	nt	nt	nt	nt	nt	nt	nt	nt	nt	nt
Cc1ccc(C(=O)Nc2nnc(CC(=O)NN=Cc3ccncc3)s2)cc1	2	nt	nt	nt	nt	nt	nt	nt	nt	nt	nt
COc1ccccc1CNC(=O)C(=O)NCC1OCCN1S(=O)(=O)c1ccc(Br)cc1 (centres undefined)	1	1	-4	1	-2	-9	110	0	110	0	nt
Cc1ccc(C(=O)Nc2nnc(CC(=O)NN=Cc3ccc(O)c(O)c3)s2)cc1	-1	nt	nt	nt	nt	nt	nt	nt	nt	nt	nt
CN1CCN(C2=CC3=CC(=C(C#N)C#N)CCC3CC2)CC1 (centres undefined)	26*	+	-1	nt	i	nt	161	0	243*	0	nt	UCH37 reconfirm=15
CCn1ncc(/C=C2/SC(=S)NC2=O)c1C	7	0	4	0	19*	-2	nt	nt	nt	nt	-5
CCCCCCCCCCC[N+](C)(C)CC/C=C1/c2ccccc2Sc2ccc(Cl)cc21	nt	-4	25	1.8*	6	29	146	1	260*	0	nt

Compound activity (PubChem BioAssay)
